High-throughput results: PubChem BioAssay, several laboratories
APJ antagonist: APJ receptor antagonism | P35414 | CHO-K1 APJ beta-arrestin complementation, luminescence | inhibition, % at 20 µM | 0.32% of 330,000 active | AID 2521;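 active = inhibition above about 40% at 20 µM, limit read from the data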;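 note: cells challenged with 10 nM apelin-13 agonist together with compound; plate controls were apelin-13 plus DMSO wells for no effect and DMSO wells lacking apelin-13 for full effect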
CCR6 antag: blocks CCL20-driven beta-arrestin recruitment at human CCR6 | AID 493098 | P51684 | 0.49% of 340,000 active | CHO-K1 CCR6 PathHunter beta-arrestin, luminescence, CCL20-stimulated | inhibition, % at 20 µM;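 active = compounds whose inhibition of the agonist-driven luminescence signal at 20 µM reaches about 50%, limit read from the data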;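 note: cells stimulated with CCL20 at 14 nM final; plate controls were DMSO with CCL20 for no effect and DMSO without agonist for full effect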
CXCR6 block: inhibitors of human CXCR6 receptor | O00574 | CHO-K1 PathHunter CXCR6 beta-arrestin, luminescence | inhibition, % at 20 µM | 0.36% of 360,000 active | AID 602244; in the data active = inhibition above about 34%, passing the limit was not always enough;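 note: antagonist mode with CXCL16 agonist at 10 nM final; 0% = 10 nM CXCL16 with DMSO and 100% = unstimulated wells without agonist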
Target sequence (O00574 whole entry, looked up): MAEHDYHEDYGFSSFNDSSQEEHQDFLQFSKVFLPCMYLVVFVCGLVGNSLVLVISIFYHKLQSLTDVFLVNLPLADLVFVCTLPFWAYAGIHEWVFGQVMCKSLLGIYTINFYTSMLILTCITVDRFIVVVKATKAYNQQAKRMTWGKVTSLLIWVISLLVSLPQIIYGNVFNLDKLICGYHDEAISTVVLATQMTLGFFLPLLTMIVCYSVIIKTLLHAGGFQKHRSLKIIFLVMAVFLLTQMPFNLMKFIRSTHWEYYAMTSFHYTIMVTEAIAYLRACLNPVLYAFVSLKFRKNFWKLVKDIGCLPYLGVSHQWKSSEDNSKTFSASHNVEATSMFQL
PKA-R2B act: activates the human PKA-R2B holoenzyme complex | P22694+P31323 | PKA-R2B holoenzyme dissociation, Cy5-IP20 fluorescence polarization; R2B truncated from residue 108, S112A mutant; 0% DMSO only, 100% 113 µM cGMP | activation, % at 11.4 µM | 0.079% of 340,000 active;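 active = activation above a cutoff set at the mean over all compounds plus 3 SD, cut at about 18% in these data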;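 note: higher means more holoenzyme dissociation and a rise in polarization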
PKA-R1A activ: PKA-R1A complex activation | P00514+P68181 | PKA-R1A dissociation, Cy5-IP20 fluorescence polarization; scaled: DMSO 0%, 113 µM cGMP 100% | activation, % at 11.4 µM | 0.083% of 340,000 active;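 active = percent activation above the mean of all tested compounds plus 3 SD, cut at about 19% in these data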;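 note: higher means more PKAc released from R1A so a rise in polarization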
APJ agonist: activates the human apelin receptor APJ. CHO-K1 APJ PathHunter beta-arrestin, luminescence; 0% DMSO wells, 100% apelin. activation, % at 20 µM. 0.11% of 330,000 active;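 active = activation more than six SD over the plate average, tested at 20 µM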;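 note: 0% = DMSO alone and 100% = apelin-13 at 10 nM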
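Assay system: engineered CHO-K1 APJ arrestin reporter cells; Amount: 1000 CHO-K1 reporter cells seeded per well; Dosing: one dose, 20 µM compound, 1% DMSO; Times: compound stimulation 90 min at 25 °C, detection 60 min; Measured by: luminescent beta-gal fragment complementation, chemiluminescent substrate; Read-out: APJ–arrestin association signal; Controls: DMSO vs Apelin-13 10 nM.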
APJ antag confirm: confirmation of human APJ apelin receptor antagonists; shares compounds with APJ antagonist; APJ beta-arrestin recruitment, luminescence, antagonist mode; inhibition, % at 20 µM; 66% of 950 active; AID 2766; in the data active = inhibition above about 50%
Active calls of the source: *; . = no result shown. Sampled rows, rich in hits. Any-hit rate of the full collection: about 0.88%.

SMILES | APJ antagonist | CCR6 antag | CXCR6 block | PKA-R2B act | PKA-R1A activ | APJ agonist | APJ antag confirm
O=C(/C=C/c1ccco1)N(Cc1ccccc1F)C1CCS(=O)(=O)C1 (stereo not given) | 6 | 0 | 2 | -2 | 1 | 1 | .
CC(=O)c1c(C(C)=O)c(C)n(-c2ccc(O)cc2)c1C | 16 | 8 | 4 | 12 | -3 | 2 | .
CCOC(=O)C1=C2NC(=O)c3ccccc3N2C(=O)C1 | 53* | 69* | 16 | 3 | -2 | -2 | 134*
O=C(Nc1cccc([N+](=O)[O-])c1)Nc1ccc2c(c1)OCCO2 | 42* | 20 | -2 | 6 | -3 | -4 | 6
CN(C)CCNC(=O)c1cccc(-c2cc(NC=O)c3ncc(-c4cccc(C(F)(F)F)c4)n3c2)c1 | . | . | -10 | . | . | . | .
Oc1ccc(-c2nnc(Nc3cccc(O)c3)c3ccccc23)cc1 | 67* | 6 | -4 | -18 | -2 | -3 | -2
Cc1ccc(S(=O)(=O)Nc2nc3ccccc3nc2Nc2cccc(S(=O)(=O)N3CCCC3)c2)cc1 | 74* | 2 | 7 | 3 | 2 | -1 | 1
COc1ccc(N=C2C(=O)Nc3ccc(C)c(Br)c32)cc1 | 89* | 105* | 82* | -2 | 3 | -19 | 159*
Cc1nn(CCC(=O)NNC(=S)Nc2ccc([N+](=O)[O-])cc2)c(C)c1[N+](=O)[O-] | 49* | 30 | 33 | 1 | -6 | -6 | 87*
Cc1ccc(C(=O)COC(=O)c2cnccn2)cc1[N+](=O)[O-] | 46* | 28 | 8 | -7 | 2 | -6 | 65*
Cc1ccc(SSc2cc(C)ccc2N)c(N)c1 | 45* | 15 | 3 | -3 | 12 | -12 | 127*
C/C(=N\Nc1ccc(S(=O)(=O)Nc2ccc(Cl)cc2)cc1[N+](=O)[O-])c1ccc(N2CCOCC2)cc1 | -16 | 33 | 20 | -11 | -15 | -3 | .
COC(=O)c1ccc2c(c1)C(C)(C)C(/C=C/c1ccc(O)cc1)=[N+]2C | 70* | 91* | 74* | -10 | 0 | -2 | 129*
C=CCn1c(SCC(=O)Nc2sccc2C(N)=O)nc2ccc(Cl)cc2c1=O | -3 | 21 | -1 | -3 | 4 | 2 | .
O=C(O)C1Oc2ccccc2C1c1ccccc1 (stereo not given) | . | -3 | -6 | 1 | -4 | . | .
Cc1cccc2c1N(CCOc1ccc(C(C)(C)C)cc1)C(=O)C2=O | 12 | 35 | 26 | -11 | -11 | 2 | .
CCN1/C(=C2\C(=O)N(c3ccccc3)N=C2C)C=Cc2cc(C)ccc21 | 7 | 11 | 0 | 5 | 2 | -5 | .
Cc1cc(-c2nnc(SCC(=O)Nc3cccc(Cl)c3)n2N)n[nH]1 | 27 | 3 | -6 | 4 | 7 | 4 | .
Cc1[nH]c2ccccc2c1CCNC(=O)c1c(N)no[n+]1[O-] | 0 | -5 | 13 | 0 | -1 | -5 | .
COc1cccc(C#Cc2cnc3c(c2)C(=O)N([C@@H](C)CO)C[C@H](C)[C@H](CN(C)C(=O)C2CCC2)O3)c1 | . | . | 7 | -5 | -9 | . | .
O=c1[nH]c2c(s1)C(c1ccco1)C1C3CCC(C3)C1S2 (stereo not given) | -26 | 17 | -1 | -1 | -7 | -1 | .
O=[N+]([O-])c1cc(S(=O)(=O)Nc2cccc(Cl)c2)ccc1N/N=C/c1ccc(N2CCOCC2)cc1 | 48* | 50* | 36 | 1 | -3 | -12 | 96*
COc1cc(NC(=O)CC[C@H]2O[C@@H](n3cnc4c(NC(=O)c5ccccc5)ncnc43)[C@H](O)[C@@H]2O)cc(OC)c1OC | . | . | -6 | . | . | . | .
CCOc1cnn(-c2cc(Oc3ccc(C)cc3)ncn2)c(=O)c1Cl | -13 | 13 | -3 | -5 | 8 | 0 | .
N#CC1=C(N)C(C#N)(C#N)C(c2cccnc2)C2CN(C(=O)OCc3ccccc3)CC=C12 (stereo not given) | 50* | 53* | 7 | 2 | -4 | -8 | 27
SMILES | APJ antagonist | CCR6 antag | CXCR6 block | PKA-R2B act | PKA-R1A activ | APJ agonist | APJ antag confirm
COc1ccc([C@H]2CC(=O)C=C(/C=C/Cc3ccccc3)C2)cc1 | 3 | 24 | 0 | -3 | -6 | -1 | .
O=C(NNC(=O)C1CCN(S(=O)(=O)c2ccc(Cl)cc2)CC1)c1ccccc1O | 0 | 2 | 0 | 1 | 3 | 8 | .
C/C(CC1CC(C)OC1=O)=N\NC(N)=S (stereo not given) | 4 | 6 | -7 | 1 | 9 | 0 | .
COc1ccc(N=Cc2c(O)[nH]c3ccccc23)cc1 | -13 | 17 | 5 | -1 | 4 | -9 | .
c1ccc2c(c1)ccc1ccccc12 | 2 | -17 | -6 | -3 | 5 | -4 | .
CC(=O)Nc1ccc(CN2C(=O)C(C)(C)ON=C2c2ccc(C(F)(F)F)cc2)cc1 | . | . | 4 | . | . | . | .
COc1ccc(/C(O)=C2/C(=O)C(=O)N(CCCN3CCOCC3)C2c2ccc(Cl)cc2)cc1 (stereo not given) | . | . | 5 | 1 | 5 | . | .
CN1C(=O)/C(=C/c2cc(N=Nc3ccccc3)ccc2O)SC1=S | 60* | 74* | 51* | 0 | -2 | -15 | 105*
CC(=O)/C(=N\Nc1ccccc1)Sc1cccc2cccnc12 | 15 | 10 | 3 | -6 | -6 | -4 | .
CCCc1cc(=O)n2[nH]c(NCc3ccccc3F)nc2n1 | 15 | -11 | -6 | 11 | 2 | -5 | .
O=C(N/N=C\c1ccc([N+](=O)[O-])o1)c1cncc(Br)c1 | 42* | 18 | -11 | 4 | -3 | 3 | 22
CNS(=O)(=O)c1cccc(C(=O)OCC(=O)c2ccc(S(=O)(=O)N3CCCCC3)cc2)c1 | 62* | 53* | 34 | -1 | 2 | -22 | 60*
Cc1ccc(-c2ccc(C#N)c(=O)n2CC(=O)N(C)C)cc1 | -9 | -18 | -16 | 7 | -3 | -1 | .
COc1ccc(C2SCC(=O)N2c2nc3ccccc3s2)cc1 (stereo not given) | 44* | 6 | -2 | -13 | -4 | -5 | 38
Cc1cccc(C(=O)OCC(=O)NC(=O)NCc2ccccc2)c1 | 10 | 11 | -2 | -6 | -2 | -5 | .
COCCn1c(SCC(=O)Nc2cccc(NC(C)=O)c2)nc2c([nH]c3ccccc32)c1=O | -6 | 11 | -9 | 0 | 1 | 2 | .
O=C(O)C1Nc2c(Cl)cc(Cl)c(Cl)c2C2C=CCC12 (stereo not given) | . | 1 | 7 | 4 | 1 | . | .
COc1ccc2c(c1)C(=O)[C@H](O)[C@@H](c1ccc(OC)c(Br)c1)O2 | 58* | 62* | . | . | . | -21 | 103*
